Columns and labels:
MOLT-3 [1] = assay: Cytotoxicity in human Molt-3 cell line after 24 hours; type: functional; conditions: MOLT-3, 24 h
Summary of the method: (§1)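 Cells held in optimal culture conditions were exposed to test agent at 16 to 1000 µM, or control medium, for the stated time. Viability was scored by trypan blue exclusion. CC50 is the concentration giving 50% toxicity, from three or more experiments (some values are the mean of two).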

MOLT-3 [2] = assay: Induction of apoptosis by the compound in human Molt-3 cell line after 72 hours; type: functional, cell-based; conditions: MOLT-3, 72 h
Summary of the method: (§2)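 Cultures were exposed under optimal conditions to 16–1000 µM compound, or control medium, for the stated time. Cells were stained with acridine orange, and over 600 cells were counted by fluorescence microscopy. AC50 is the concentration giving 50% apoptosis, from three or more experiments (some are the mean of two).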

HL-60 [3] = assay: Cytotoxicity in human HL-60 cell line after 24 hours; type: functional; conditions: HL-60, 24 h; summary of the method: as §1
MOLT-3 [4] = assay: Cytotoxicity in human Molt-3 cell line after 72 hours; type: functional; conditions: MOLT-3, 72 h; summary of the method: as §1
HL-60 [5] = assay: Induction of apoptosis by the compound in human HL-60 cell line after 24 hours; type: functional, cell-based; conditions: HL-60, 24 h; summary of the method: as §2
MOLT-3 [6] = assay: Induction of apoptosis by the compound in human Molt-3 cell line after 48 hours; type: functional, cell-based; conditions: MOLT-3, 48 h; summary of the method: as §2
HL-60 [7] = assay: Cytotoxicity in human HL-60 cell line after 72 hours; type: functional; conditions: HL-60, 72 h; summary of the method: as §1
MOLT-3 [8] = assay: Cytotoxicity in human Molt-3 cell line after 48 hours; type: functional; conditions: MOLT-3, 48 h; summary of the method: as §1
HL-60 [9] = assay: Induction of apoptosis by the compound in human HL-60 cell line after 48 hours; type: functional, cell-based; conditions: HL-60, 48 h; summary of the method: as §2
MOLT-3 [10] = assay: Induction of apoptosis by the compound in human Molt-3 cell line after 24 hours; type: functional, cell-based; conditions: MOLT-3, 24 h; summary of the method: as §2
HL-60 [11] = assay: Cytotoxicity in human HL-60 cell line after 48 hours; type: functional; conditions: HL-60, 48 h; summary of the method: as §1
HL-60 [12] = assay: Induction of apoptosis by the compound in human HL-60 cell line after 72 hours; type: functional, cell-based; conditions: HL-60, 72 h; summary of the method: as §2
U-937 [13] = assay: Cytotoxicity in human U937 cell line after 72 hours; type: functional; conditions: U-937, 72 h; summary of the method: as §1
U-937 [14] = assay: Induction of apoptosis by the compound in human U937 cell line after 72 hours; type: functional, cell-based; conditions: U-937, 72 h; summary of the method: as §2
U-937 [15] = assay: Induction of apoptosis by the compound in human U937 cell line after 48 hours; type: functional, cell-based; conditions: U-937, 48 h; summary of the method: as §2
U-937 [16] = assay: Cytotoxicity in human U937 cell line after 24 hours; type: functional; conditions: U-937, 24 h; summary of the method: as §1
U-937 [17] = assay: Cytotoxicity in human U937 cell line after 48 hours; type: functional; conditions: U-937, 48 h; summary of the method: as §1
U-937 [18] = assay: Induction of apoptosis by the compound in human U937 cell line after 24 hours; type: functional, cell-based; conditions: U-937, 24 h; summary of the method: as §2

SMILES | CC50 (MOLT-3 [1]) [mM] | AC50 (MOLT-3 [2]) [mM] | CC50 (HL-60 [3]) [mM] | CC50 (MOLT-3 [4]) [mM] | AC50 (HL-60 [5]) [mM] | AC50 (MOLT-3 [6]) [mM] | CC50 (HL-60 [7]) [mM] | CC50 (MOLT-3 [8]) [mM] | AC50 (HL-60 [9]) [mM] | AC50 (MOLT-3 [10]) [mM] | CC50 (HL-60 [11]) [mM] | AC50 (HL-60 [12]) [mM] | CC50 (U-937 [13]) [mM] | AC50 (U-937 [14]) [mM] | AC50 (U-937 [15]) [mM] | CC50 (U-937 [16]) [mM] | CC50 (U-937 [17]) [mM] | AC50 (U-937 [18]) [mM]
CCOP(=O)(CC1CC(n2cc(F)c(=O)[nH]c2=O)ON1C)OCC (configuration not stated) | 0.247 | 0.17 | > 1 | 0.141 | 0.25 | 0.277 | 0.408 | 0.197 | 0.151 | 0.457 | 0.457 | – | – | – | – | – | – | –
CCOP(=O)(CC1CC(n2cc(C)c(=O)[nH]c2=O)ON1C)OCC (configuration not stated) | > 1 | > 1 | > 1 | > 1 | > 1 | > 1 | > 1 | > 1 | > 1 | > 1 | > 1 | > 1 | > 1 | > 1 | > 1 | > 1 | > 1 | > 1
CCOP(=O)(CC1CC(n2ccc(N)nc2=O)ON1C)OCC (configuration not stated) | > 1 | > 1 | > 1 | > 1 | > 1 | > 1 | > 1 | > 1 | > 1 | > 1 | > 1 | > 1 | > 1 | > 1 | > 1 | > 1 | > 1 | > 1

Reference: ChEMBL document CHEMBL1144407, “Synthesis of phosphonated carbocyclic 2'-oxa-3'-aza-nucleosides: novel inhibitors of reverse transcriptase” (J Med Chem, 2005)
